Measured values taken from paper PMC3821033 (FEBS Open Bio, 2013).

Legend:
Format in all cases: biochemical
[1] = target: T1, LDHA (Lactococcus cremoris, UniProt A2RKA4); experiment: inhibition of NADH-coupled activity; conditions: inhibitor; both reaction directions; 1 mM FBP, pH 7.0, 30 °C
T1 sequence (A2RKA4 1-325): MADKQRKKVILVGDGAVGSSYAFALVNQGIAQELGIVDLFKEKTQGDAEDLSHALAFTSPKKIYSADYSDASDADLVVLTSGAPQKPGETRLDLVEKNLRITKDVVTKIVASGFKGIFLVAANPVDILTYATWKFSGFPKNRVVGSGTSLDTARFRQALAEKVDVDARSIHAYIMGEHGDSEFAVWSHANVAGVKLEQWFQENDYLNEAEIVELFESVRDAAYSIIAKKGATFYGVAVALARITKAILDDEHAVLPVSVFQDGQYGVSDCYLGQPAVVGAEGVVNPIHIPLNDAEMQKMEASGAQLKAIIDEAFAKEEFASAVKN

[2] = target: T1, LDHA; experiment: inhibition of NADH-coupled activity; conditions: read-out: % remaining rate at 8 mM
[3] = target: T1, LDHA; experiment: activation of NADH-coupled activity; conditions: 200 µM, allosteric activator, Tris-maleate pH 7.0, 30 °C
In short: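 Recombinant His-tagged LDHA from L. lactis MG1363, expressed in E. coli Transetta (DE3) (0.5 mM IPTG, 30 °C, 4 h) and purified on Ni-NTA with imidazole elution. Pyruvate reduction was followed spectrophotometrically as the decrease in NADH absorbance at 340 or 380 nm, at 30 °C in 100 mM Tris–maleate pH 7.0, with about 40–200 ng/ml enzyme; 1 unit = 1 μmol/min.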

[4] = target: T2, FNI (Lactococcus cremoris, UniProt A2RID7); experiment: 1H NMR of product after […] h; conditions: 5 mM MgCl2, 10 μM FMN, 5 mM NADH, 2 mM DTT, pH 7.0, 30 °C
T2 sequence (A2RID7 1-349): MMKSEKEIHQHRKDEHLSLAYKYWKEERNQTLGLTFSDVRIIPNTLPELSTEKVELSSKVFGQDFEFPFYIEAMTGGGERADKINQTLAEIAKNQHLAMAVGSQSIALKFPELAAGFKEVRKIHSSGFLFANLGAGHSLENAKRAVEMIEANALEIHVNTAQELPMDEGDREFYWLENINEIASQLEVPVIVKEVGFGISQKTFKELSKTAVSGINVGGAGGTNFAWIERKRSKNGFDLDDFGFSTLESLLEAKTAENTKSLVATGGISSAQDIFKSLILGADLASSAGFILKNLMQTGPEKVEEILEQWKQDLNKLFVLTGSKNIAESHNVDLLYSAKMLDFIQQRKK

Nc1ncnc2c1ncn2[C@@H]1O[C@H](COP(=O)(O)OP(=O)(O)O)[C@@H](O)[C@H]1O [ADP]
inhibition of NADH-coupled activity [1]: ADP was shown to be a more severe inhibitor

Nc1ncnc2c1ncn2[C@@H]1O[C@H](COP(=O)(O)OP(=O)(O)OP(=O)(O)O)[C@@H](O)[C@H]1O [ATP]
remaining activity at 8000 µM [2]: > 80%

O=P(O)(O)OC[C@H]1OC(O)(COP(=O)(O)O)[C@@H](O)[C@@H]1O (some centres unmarked) [FBP]
Pyruvate reduction (%) [3]: 66 ± 4.7%

C=C(C)CCOP(=O)(O)OP(=O)(O)O [IPP]
1H NMR of product after 15 h [4]: conversion of IPP to dimethylallyl diphosphate was observed

CC(C)=CCOP(=O)(O)OP(=O)(O)O [dimethylallyl diphosphate]
1H NMR of product after 15 h [4]: appearance of signals for dimethylallyl diphosphate
